Screening data as filed in PubChem.
SKN-1 inh: inhibitors of C. elegans SKN-1; C. elegans VP596 Pgst-4::GFP/RFP ratio, acrylamide-induced, 24 h; inhibition, % at 21.8 µM; 0.49% of 360,000 active; AID 624304;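 active = interference check ratio from 0.5 to 1.5 plus GFP to RFP signal ratio inhibition reaching or exceeding a fixed threshold, cut at about 30% in these data, passing the limit was not always enough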
TLR4 MyD88 comp: blocks binding of human TLR4 to MyD88; HeLa CL3-4 TLR4/MyD88 BLA complementation, FRET ratio; 0.18% of 200,000 active; inhibition, % at 8.4 µM; in the data active = inhibition above about 25%;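 also: 0% = vehicle and 100% = reference inhibitor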
TLR9-MyD88 inh: inhibitors of human TLR9-MyD88 binding. CHO BLA complementation TLR9-MyD88, CCF4 FRET ratio. inhibition, % at 4.98 µM. 0.21% of 340,000 active. AID 504734;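 active = inhibition above the mean over all tested compounds plus 3 SD, cut at about 21% in these data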;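 also: 0% = DMSO only wells and 100% = clavulanate BLA inhibitor control wells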
NOD2-RIPK2 inh: blocks binding of human NOD2 to RIPK2 | O43353 | CHO BLA complementation NOD2-RIPK2, CCF4 ratio | inhibition, % at 4.98 µM | 0.38% of 360,000 active | AID 624267; in the data active = inhibition above about 21%;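 also: 0% = vehicle only and 100% = reference blocker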
MT1-MMP act inh: inhibitors of human MT1-MMP activation. P50281. HT1080 RFP-PRO-GFP cells, GFP/RFP ratio fluorescence, overnight; percent of plate control window, DMSO zero. GFP/RFP ratio change, % at 20 µM. 0.061% of 360,000 active. AID 651647;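 active = GFP/RFP ratio change of at least 30% with cell ATP level not reduced by more than half and red fluorescence within 50% of control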
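system = RFP-PRO-GFP reporter HT1080 cells | dosing = 20 µM single dose, 1% DMSO | timing = overnight cell settling, then overnight compound exposure, 37 °C, 5% CO2 | read-out basis = GFP/RFP fluorescence ratio | controls = DMSO and RFP-L50D-GFP cell wells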
NOD2-RIPK2 conf: NOD2-RIPK2 interaction inhibition confirmed. CHO cells, NOD2-RIPK2 BLA complementation, CCF4 FRET. 70% of 1,200 active. inhibition, % at 4.98 µM. shares compounds with NOD2-RIPK2 inh;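 active = mean inhibition across replicates above a set limit taken from the earlier primary screen, cut at about 21% in these data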;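 also: 0% = DMSO-only wells and the high end = clavulanate BLA-blocked wells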
BLA counter: NOD2-RIPK2 counterscreen BLA reporter activity | 57% of 1,200 active | CHO BLA reporter, CCF4 FRET ratio | inhibition, % at 4.98 µM | shares compounds with NOD2-RIPK2 inh;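 active = mean inhibition above the low-control mean inhibition plus three low-control SD, cut at about 11% in these data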;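 also: 0% = DMSO only wells and 100% = clavulanate high control wells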
* marks the source's active call; other numbers are inactive results; nt = not tested or not shown. This is a sample that favours compounds with a hit; in the whole collection about 0.99% have one here.

SMILES | SKN-1 inh | TLR4 MyD88 comp | TLR9-MyD88 inh | NOD2-RIPK2 inh | MT1-MMP act inh | NOD2-RIPK2 conf | BLA counter
O=C(OCc1cn([C@H]2CN(C(=O)c3cccs3)[C@@H](c3ccc(Cl)cc3)C[C@@H]2O)nn1)c1ccccc1 | 1.5 | nt | -20.5 | 4.2 | 3.6 | nt | nt
CC(=O)Nc1ccc(Sc2ccc([N+](=O)[O-])o2)cc1 | -0.8 | nt | 6.6 | 29.0* | -9.9 | 46.8* | 15.7*
CCC(C)Sc1ccc(-c2nc3cc(C)ccn3c2NC2CCCCC2)cc1 (stereo not drawn) | 14.7 | nt | 0.9 | 4.7 | -67.5 | nt | nt
O=C(Cn1sc2ccccc2c1=O)Nc1ccc(Cl)cc1 | 4.7 | nt | 5.5 | 21.3* | -0.9 | 42.3* | 7.5
COCCN(C(=O)COC(=O)CCC1CCCCC1)c1c(N)n(Cc2ccccc2)c(=O)[nH]c1=O | -6.4 | nt | 4.3 | 27.6* | 2.9 | 2.5 | -1.9
CC(C)c1cccc(C(C)C)c1NC(=O)CCN1C(=O)NC2(CCCC2)C1=O | -5.8 | nt | -6.1 | -10.3 | -3.2 | nt | nt
Cc1c(Cc2ccccc2)c(=O)oc2c(C)c(OCC(=O)NCC3CCC(C(=O)O)CC3)ccc12 (stereo not drawn) | 10.7 | nt | 1.8 | 9.6 | -4.1 | nt | nt
CCOC(=O)[C@]12CCCC=C1N(Cc1ccc(Cl)cc1Cl)C(=O)[C@H](CC(=O)NCc1ccc(OC)c(OC)c1)C2 | 0.6 | nt | nt | -5.5 | 6.2 | nt | nt
O=C1OCCN1C(=O)[C@H]1[C@H](c2ccccc2)C(c2cccc(Cl)c2)=NN1c1ccc(Br)cc1 | -0.6 | nt | -5.5 | 30.7* | 0.8 | 15.8 | 46.9*
Cc1ccc(OCCn2cc(/C=C/C(=O)O)c3ccccc32)cc1 | 3.2 | nt | 1.1 | 1.3 | -1.3 | nt | nt
Cc1cc2nn(-c3ccc(Cl)cc3)nc2cc1N | 20.4 | nt | -4.9 | 8.3 | 0.1 | nt | nt
COc1ccc(NC(=O)CSc2nc3ccsc3c(=O)n2CCC(=O)O)cc1 | -3.9 | nt | -15.5 | -16.3 | 1.1 | nt | nt
CCCCCC[n+]1ccccc1/C=C/c1ccc(N(C)C)cc1 | 66.9 | nt | nt | 33.5* | -20.8 | 41.0* | 40.8*
Cc1ccc(-n2nc3c(N4CCC(C(=O)NCc5ccccc5C)CC4)nnc(C)c3c2C)cc1 | -0.5 | nt | 5.7 | 24.0* | 1.0 | 36.5* | 7.4
Cc1cccc(C)c1NC(=O)C(c1ccnc2ccccc12)n1c(=O)c(-c2ccco2)nc2ccccc21 (stereo not drawn) | 11.1 | nt | nt | -16.7 | -5.7 | nt | nt
Cc1ccc(C(=O)O/N=C(\N)c2ccccn2)c(Cl)c1 | -11.8 | nt | 0.4 | -13.0 | -9.5 | nt | nt
Cc1ccc(-c2nc(N)n(C(=O)c3cccnc3)n2)cc1 | 0.7 | 8.6 | -1.7 | 7.0 | 4.4 | nt | nt
C[C@@H]1CN([C@@H](C)CO)C(=O)CCCn2nncc2CO[C@@H]1CN(C)C(=O)Nc1cccc(Oc2ccccn2)c1 | -0.6 | nt | 9.5 | -0.6 | -2.1 | nt | nt
Cc1cc(OCC(=O)Nc2cccc(S(=O)(=O)NC3=NCCCCC3)c2)ccc1Cl | -2.0 | -1.5 | -15.4 | 40.5* | 2.5 | -0.1 | 0.3
COc1ccc(C(C(=O)NC2CCCCC2)n2c(=O)c(-c3cc4ccccc4[nH]3)nc3ccccc32)cc1 (stereo not drawn) | 20.2 | nt | nt | 43.7* | -14.1 | 40.8* | 64.9*
O=C(NC1CCCCC1)c1cnn2c(C(F)(F)F)cc(-c3ccco3)nc12 | 5.5 | -9.4 | -3.3 | 24.2* | -4.7 | 12.2 | 3.2
CN(C)CCCN(C(=O)CCc1ccccc1)c1nc2c(F)cccc2s1 | -2.5 | -17.2 | -5.3 | -9.2 | -2.5 | nt | nt
O=C(O)c1cccc(-n2sc3ccccc3c2=O)c1 | -3.6 | nt | -0.3 | 3.9 | 0.6 | nt | nt
Cc1ccc(NC(=S)Nc2ccccn2)cc1C | 11.5 | nt | nt | 2.4 | -1.1 | nt | nt
O=c1[nH]c2cc3c(cc2cc1CN(Cc1nnnn1CC1CCCO1)C1CCCC1)OCO3 (stereo not drawn) | -28.5 | -2.6 | 18.1 | 39.0* | -3.9 | -4.5 | 0.8
SMILES | SKN-1 inh | TLR4 MyD88 comp | TLR9-MyD88 inh | NOD2-RIPK2 inh | MT1-MMP act inh | NOD2-RIPK2 conf | BLA counter
O=C(NCc1ccccc1)C(c1cccc2ccccc12)n1c(=O)c(-c2cc3ccccc3[nH]2)nc2ccccc21 (stereo not drawn) | 14.9 | nt | nt | 43.1* | -1.2 | 40.8* | 65.8*
CCOC(=O)n1cnc2nc(N)nc(SC)c21 | -3.5 | nt | -8.6 | -15.0 | 0.9 | nt | nt
CC(=O)Nc1nn(C)c2nc3cc(C)ccc3cc12 | -15.2 | 8.6 | -1.1 | -7.3 | 4.4 | nt | nt
Cc1ccc(C)c(Cn2nc(-c3cc(C)ccc3C)ccc2=O)c1 | 6.9 | nt | -4.1 | 3.7 | 0.1 | nt | nt
CCn1c(=O)cc(SCC(=O)NCc2ccco2)c2ccccc21 | 16.7 | -6.4 | -7.6 | -5.8 | 2.0 | nt | nt
O=C(NC1CCCCC1)C(c1ccnc2ccccc12)n1c(=O)c(-c2cc3ccccc3[nH]2)nc2ccccc21 (stereo not drawn) | 13.9 | nt | nt | 51.0* | -9.8 | 49.7* | 66.6*
O=C(CSc1ccccc1)N1CCCC(Nc2ccccc2)C1 (stereo not drawn) | 0.4 | nt | -4.2 | -8.2 | -1.8 | nt | nt
CC1=C(C)/C(=N\OS(=O)(=O)c2ccc(C)cc2)C=CC1=O | -3.0 | -4.2 | 2.8 | 57.6* | 6.0 | 54.4* | 3.5
Cc1cccc(C)c1NC(=O)C(c1cccc2ccccc12)n1c(=O)c(-c2cc3ccccc3[nH]2)nc2ccccc21 (stereo not drawn) | 2.6 | nt | nt | 42.0* | -0.5 | 38.5* | 64.5*
O=C(NCc1ccco1)C(=O)c1c[nH]c2ccccc12 | 7.0 | 8.3 | 1.2 | 31.6* | 1.4 | -1.8 | -3.8
N#Cc1ccc(C(C(=O)NC2CCCCC2)n2c(=O)c(-c3cc4ccccc4[nH]3)nc3ccccc32)cc1 (stereo not drawn) | 17.3 | nt | nt | 53.5* | -15.5 | 50.2* | 71.1*
CCOC(=O)c1ccc(NC(=O)Nc2ccon2)cc1 | 0.7 | nt | 10.5 | 22.3* | 23.4 | 21.2* | -1.6
COc1ccccc1C(=O)n1nc(-c2ccccc2)nc1NCc1ccco1 | 8.0 | 8.7 | 20.6 | 30.1* | 11.6 | 10.1 | 15.9*
CCOc1ccc(CNC(=O)c2ccc(Sc3ccc(Cl)cc3)c(NC(C)=O)c2)cc1 | -3.0 | -4.4 | 4.1 | 33.4* | -5.3 | 1.1 | 1.6
CCN(CC)c1ccc(-c2nn3c(-c4ccccc4OC)nnc3s2)cc1 | -3.1 | -9.1 | -3.8 | 22.5* | 16.4 | 13.7 | -7.3
COc1ccc(COc2cc(-c3cccc(OC)c3)nc3ccc(N)cc23)cc1 | -6.6 | -4.6 | 4.2 | 30.9* | 25.6 | 11.5 | 14.8*
